Assay [1] concerns A549. Briefly: Cytotoxicity against human A549 cells expressing Wnt2 after 24 to 72 hrs by MTS assay. It counts as functional, cell-based. The essentials: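 Wnt2-overexpressing A549 cells (stable pUSEampWnt2, G418 selection) in RPMI-1640 with 10% FBS. Seeded at 8 × 10^3 cells/well and allowed ~24 h to attach. Exposed to a range of concentrations. Viability measured 24 h after treatment by MTS (30 min at 37 °C, A490); IC50 derived.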

Assay [2] deals with A549. Briefly: Inhibition of total beta-catenin expression in human A549 whole cell extract at cytotoxicity IC50 by Western blot analysis. It counts as functional, cell-based.
The subject of assay [3] is A549. Briefly: Inhibition of nucleus beta-catenin expression in human A549 cells at cytotoxicity IC50 by Western blot analysis. Type of assay: functional, cell-based.
For assay [4], the system named is A549. Briefly: Inhibition of cytosolic beta-catenin expression in human A549 cells at cytotoxicity IC50 by Western blot analysis. Type of assay: functional, cell-based.
Assay [5] is described as follows: Inhibition of Wnt2/beta-catenin signaling pathway in human A549 cells assessed as inhibition of Tcf/Lef transcriptional activity at cell proliferation IC50 after 24 hrs by dual luciferase reporter gene assay. It counts as cell-based. The conditions noted are these: dose or concentration not given here. In a few lines:
(§1)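 A549/Wnt2 cells co-transfected by lipofection with pSuper-Topflash (eight TCF sites driving firefly luciferase) or mutant pSuperFopflash, plus pRL-TK renilla for normalization. Compounds added at 37 °C for 24 h. Lysates read by dual-luciferase assay. Firefly/renilla ratio reported as mean ± SEM of triplicates, relative to non-treated cells.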

Assay [6] has as its system A549. Briefly: Antiproliferative activity against human A549 cells expressing Wnt2 after 72 hrs by MTS assay. It counts as functional, cell-based. The conditions noted are these: for IC50: A549, 72 h. In a few lines: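 A549 cells stably transfected with pUSEampWnt2 (G418-selected), grown in RPMI-1640 with 10% FBS at 37 °C, 5% CO2. Seeded at 3 × 10^3 cells/well and allowed to attach ~24 h. Treated with a range of concentrations.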

Assay [7] deals with A549. Briefly: Ratio of IC50 for antiproliferative activity against human A549 cells to IC50 for cytotoxicity against human A549 cells. It counts as functional. The essentials: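 Ratio of two MTS IC50s in A549/Wnt2 cells. Proliferation: 3 × 10^3 cells/well, read at 72 h. Cytotoxicity: 8 × 10^3 cells/well, read 24 h after treatment.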
In assay [8] the test system is A549. Briefly: Inhibition of cyclin D1 mRNA expression in human A549 cells expressing Wnt2 after 24 hrs by RT-PCR analysis. Type of assay: functional, cell-based.
Assay [9] can be described thus: Inhibition of Wnt2/beta-catenin signaling pathway in human A549 cells assessed as inhibition of Tcf/Lef transcriptional activity after 24 hrs by dual luciferase reporter gene assay. It counts as cell-based. The conditions noted are these: A549, 24 h. In a few lines: as §1

Data on 15 molecules can be found in ChEMBL document CHEMBL1821693, “A novel 3-arylethynyl-substituted pyrido[2,3,-b]pyrazine derivatives and pharmacophore model as Wnt2/β-catenin pathway inhibitors in non-small-cell lung cancer cell lines” (Bioorg Med Chem, 2011).

The source made the active and inactive calls. The rule behind the calls is not given here.

`Fc1cccc(C#Cc2nc3ncccc3nc2OCCN2CCCC2)c1` yielded an IC50 in the assay with A549 [1] of 2450 nM. Also, the inhibition entry in the assay on A549 [2], in the assay with A549 [3] and in the assay with A549 [4] was “Active” each time. The inhibition in assay [5] was 30%.
On to `COc1cc(C#Cc2nc3ncccc3nc2OCCCN(C)C)cc(OC)c1`, for which it took 380 nM to reach half-maximal inhibition in the assay on A549 [1] (IC50). In addition, the inhibition entry in the assay on A549 [2], in the assay on A549 [3] and in the assay with A549 [4] was “Active” in each case. Moreover, the inhibition in [5] was 30%.
Take `CCN(CC)CCOc1nc2cccnc2nc1C#Cc1ccc(OC)cc1`: the IC50 was 640 nM with A549 [1] and 208 nM with A549 [6]. Also, the inhibition entry is “Dose-dependent effect” in the assay on A549 [6] and 50% in assay [5]. The “Ratio IC50” value in the assay with A549 [7] was found to be 3.07. The inhibition result in the assay with A549 [2], in the assay with A549 [3], in the assay with A549 [4] and with A549 [8] was “Active” throughout.
Regarding `COc1ccc(C#Cc2nc3ncccc3nc2OCCN(C)C)c(C)c1`, the IC50 amounted to 2950 nM with A549 [1] and 830 nM in the assay with A549 [6]. Moreover, the inhibition result in the assay on A549 [6] is “Dose-dependent effect”; in assay [5], 30%. Also, the inhibition entry in the assay on A549 [2], with A549 [3] and with A549 [4] was “Active” in each case.
Take `COc1cccc(C#Cc2nc3ncccc3nc2Cl)c1`: inhibition in the assay on A549 [1] was half-maximal at 4000 nM (IC50). Moreover, the inhibition entry with A549 [2], in the assay on A549 [3] and with A549 [4] was “Active” throughout. For the same molecule, the inhibition in assay [5] came out at 50%.
For `C(#Cc1nc2ncccc2nc1OCCc1ccccn1)c1ccccc1`, the IC50 is 200 nM in the assay with A549 [1], 120 nM in assay [9] and 43 nM with A549 [6]. Further, the inhibition result in the assay with A549 [6] was “Dose-dependent effect”; in [5], 50%. In addition, the inhibition entry in the assay on A549 [2], in the assay with A549 [3], in the assay on A549 [4] and in the assay with A549 [8] was “Active” in each case.
`Cc1ccc(C#Cc2nc3ncccc3nc2OC(C)CN(C)C)cc1` (stereo unspecified) registered an IC50 in the assay with A549 [1] of 1900 nM. Besides, the inhibition result in the assay on A549 [2], in the assay with A549 [3] and with A549 [4] was “Active” throughout. The inhibition in assay [5] worked out at 30%.
Consider `CN(C)CCOc1nc2ccccc2nc1C#Cc1ccccc1`, for which the IC50 in assay [9] was determined as 758 nM.
The molecule `C(#Cc1nc2ncccc2nc1OCCN1CCCC1)c1ccccc1` yielded an IC50 in the assay with A549 [1] of 720 nM. For the same molecule, the inhibition result with A549 [2], with A549 [3] and in the assay on A549 [4] was “Active” each time. The inhibition in assay [5] was 30%.
Regarding `CN(C)c1cccc(COc2nc3cccnc3nc2C#Cc2ccccc2)c1`, the IC50 with A549 [1] came out at 1720 nM. For the same molecule, the inhibition entry in the assay with A549 [2], in the assay with A549 [3] and with A549 [4] was “Active” throughout. Also, the inhibition in assay [5] came to 30%.
For the molecule `CN1CCCC(Oc2nc3cccnc3nc2C#Cc2ccccc2)C1` (stereo unspecified), the IC50 in the assay with A549 [1] stood at 720 nM. Moreover, the inhibition result in the assay on A549 [2], in the assay on A549 [3] and in the assay on A549 [4] was “Active” throughout. Further, the inhibition in assay [5] was 30%.
In turn, `CC(C)N(CCOc1nc2cccnc2nc1C#Cc1cccc(F)c1)C(C)C` registered an IC50 in the assay on A549 [1] of 2890 nM. Further, the inhibition result with A549 [2], in the assay on A549 [3], in the assay with A549 [4] and with A549 [8] was “Active” in each case. Moreover, in [5], the inhibition came to 50%.
As to `COc1c(C[C@@H](C)OC(=O)Oc2ccc(O)cc2)c2c3c(C[C@@H](C)OC(=O)c4ccccc4)c(OC)c(=O)c4c(O)cc(OC)c(c5c(OC)cc(O)c(c1=O)c52)c43` [CALPHOSTIN C], in the assay on A549 [1], inhibition was half-maximal at 3200 nM (IC50).
On to `COc1cccc(C#Cc2nc3ncccc3nc2OCCCN(C)C)c1`, for which half-maximal inhibition in the assay with A549 [1] (IC50) was put at 280 nM. Besides, the inhibition entry with A549 [2], with A549 [3] and with A549 [4] was “Active” throughout. In [5], the inhibition turned out to be 30%.
As to `CN(C)CCOc1nc2cccnc2nc1C#Cc1cccc(F)c1`, the figures for the IC50 in the assay with A549 [1] and in the assay on A549 [6] were 1940 nM and 535 nM, respectively. The inhibition entry with A549 [6] was “Dose-dependent effect”; in assay [5], 30%. The inhibition entry in the assay on A549 [2], in the assay on A549 [3], with A549 [4] and in the assay with A549 [8] was “Active” in each case.
